The target in data set [1] is Sodium-dependent dopamine transporter (Homo sapiens, UniProt Q01959). Put plainly: Displacement of [125I]RTI-55 from human DAT expressed in HEK293 cell membranes. In short, it runs like this:
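Total particulate membranes from HEK-293 cells stably expressing hDAT, with [125I]RTI-55 at 40−60 pM. Nonspecific binding defined with 5 μM mazindol.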
On the technique in general: Loss of bound radioactivity is the signal in a displacement assay; it reports binding, not function.

For data set [2], the system named is HEK293. Put plainly: Cytotoxicity in HEK293 cells expressing human VMAT2 assessed as reduction in cell viability at 10 uM incubated for 24 hrs by MTT assay. In kind it is cell-based. To be noted: hek293, 24 h. An outline of the steps:
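HEK-VMAT2 cells plated at 5 × 10^4 per well. Drugs added on day 2 to triplicate wells, all with 0.1% DMSO, for 24 h. MTT reagent then 2 h at 37 °C, solvent added, read at 590 nm. Values normalized to control cells. One-way ANOVA with post hoc test.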
(Formazan colour is commonly taken as a measure of viable cells.)

Data set [3] concerns the target Sodium-dependent noradrenaline transporter (Homo sapiens, UniProt P23975). Put plainly: Displacement of [125I]RTI-55 from human NET expressed in HEK293 cell membranes.
For data set [4], the target named is Synaptic vesicular amine transporter (Mus musculus, UniProt Q8BRU6). Put plainly: Inhibition of VMAT2 in C57Bl/6J mouse striatal membranes assessed as reduction in [3H[-5HT uptake pre-incubated for 10 mins before [3H[-5HT addition and measured after 8 mins. In kind it is cell membranes, Striatum, Membrane.
Data set [5] has as its target Sodium-dependent serotonin transporter (Homo sapiens, UniProt P31645). Put plainly: Displacement of [125I]RTI-55 from human SERT expressed in HEK293 cell membranes.
Data set [6] concerns the target 5-hydroxytryptamine receptor 2A (Homo sapiens, UniProt P28223). Put plainly: biochemical. In kind it is cell-based, HEK293.
For data set [7], the system named is HEK293. Put plainly: Cytotoxicity in HEK293 cells expressing human VMAT2 assessed as reduction in cell viability at 1 uM incubated for 24 hrs by MTT assay. In kind it is cell-based. To be noted: hek293, 24 h. An outline of the steps: (§1)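 HEK-293 cells stably expressing human VMAT2, seeded at 5 × 10^4 cells/well in DMEM with 10% FetalClone, penicillin/streptomycin and G418. On day 2, compound in DMEM was added to triplicate wells, with 0.1% DMSO in all conditions, for 24 h. MTT reagent was then added for 2 h at 37 °C, followed by solvent. Absorbance read at 590 nm, normalized to control cells, and analyzed by one-way ANOVA with Dunnett's test.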

The test system of data set [8] is HEK293. Put plainly: Cytotoxicity in HEK293 cells expressing human VMAT2 assessed as reduction in cell viability at 3 uM incubated for 24 hrs by MTT assay. In kind it is cell-based. To be noted: hek293, 24 h. An outline of the steps:
as §1

As usually defined, the Ki is a dissociation constant, usually derived from enzyme kinetics or from competition with a known ligand. What is called IC50 is the point on the concentration scale where inhibition reaches its midpoint.

Sodium-dependent dopamine transporter, sequence (Q01959 whole entry): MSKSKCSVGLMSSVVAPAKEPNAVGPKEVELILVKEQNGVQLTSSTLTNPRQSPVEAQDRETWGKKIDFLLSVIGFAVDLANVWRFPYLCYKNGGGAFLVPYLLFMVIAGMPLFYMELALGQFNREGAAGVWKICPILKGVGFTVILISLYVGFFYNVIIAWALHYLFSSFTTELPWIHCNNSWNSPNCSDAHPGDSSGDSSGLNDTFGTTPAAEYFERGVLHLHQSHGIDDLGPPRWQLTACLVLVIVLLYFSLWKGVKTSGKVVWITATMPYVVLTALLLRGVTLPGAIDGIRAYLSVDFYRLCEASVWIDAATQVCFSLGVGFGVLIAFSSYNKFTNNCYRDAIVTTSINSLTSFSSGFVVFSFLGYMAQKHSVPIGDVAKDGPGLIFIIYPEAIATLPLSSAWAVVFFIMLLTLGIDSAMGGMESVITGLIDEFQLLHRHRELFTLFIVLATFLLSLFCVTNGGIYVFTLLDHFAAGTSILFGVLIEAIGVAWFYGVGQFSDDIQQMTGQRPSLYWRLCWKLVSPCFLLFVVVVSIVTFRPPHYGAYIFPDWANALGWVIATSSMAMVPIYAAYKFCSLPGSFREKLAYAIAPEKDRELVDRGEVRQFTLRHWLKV
Sodium-dependent serotonin transporter, sequence (P31645 whole entry): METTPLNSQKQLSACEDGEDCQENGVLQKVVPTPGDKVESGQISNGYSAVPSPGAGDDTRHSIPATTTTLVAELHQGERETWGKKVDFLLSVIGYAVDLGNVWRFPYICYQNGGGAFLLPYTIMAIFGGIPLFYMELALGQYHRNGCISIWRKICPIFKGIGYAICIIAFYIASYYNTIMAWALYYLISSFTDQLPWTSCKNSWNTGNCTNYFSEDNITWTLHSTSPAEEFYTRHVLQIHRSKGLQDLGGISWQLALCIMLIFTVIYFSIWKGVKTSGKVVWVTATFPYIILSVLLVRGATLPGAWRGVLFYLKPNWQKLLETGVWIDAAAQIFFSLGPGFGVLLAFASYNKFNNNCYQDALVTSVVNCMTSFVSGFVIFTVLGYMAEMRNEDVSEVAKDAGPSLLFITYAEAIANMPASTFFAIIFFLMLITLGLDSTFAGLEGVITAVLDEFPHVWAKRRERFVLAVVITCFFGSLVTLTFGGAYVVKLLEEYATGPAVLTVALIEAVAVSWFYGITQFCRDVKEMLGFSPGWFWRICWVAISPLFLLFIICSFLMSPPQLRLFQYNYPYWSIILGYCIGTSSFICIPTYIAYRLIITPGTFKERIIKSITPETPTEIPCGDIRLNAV
Synaptic vesicular amine transporter, sequence (Q8BRU6 whole entry): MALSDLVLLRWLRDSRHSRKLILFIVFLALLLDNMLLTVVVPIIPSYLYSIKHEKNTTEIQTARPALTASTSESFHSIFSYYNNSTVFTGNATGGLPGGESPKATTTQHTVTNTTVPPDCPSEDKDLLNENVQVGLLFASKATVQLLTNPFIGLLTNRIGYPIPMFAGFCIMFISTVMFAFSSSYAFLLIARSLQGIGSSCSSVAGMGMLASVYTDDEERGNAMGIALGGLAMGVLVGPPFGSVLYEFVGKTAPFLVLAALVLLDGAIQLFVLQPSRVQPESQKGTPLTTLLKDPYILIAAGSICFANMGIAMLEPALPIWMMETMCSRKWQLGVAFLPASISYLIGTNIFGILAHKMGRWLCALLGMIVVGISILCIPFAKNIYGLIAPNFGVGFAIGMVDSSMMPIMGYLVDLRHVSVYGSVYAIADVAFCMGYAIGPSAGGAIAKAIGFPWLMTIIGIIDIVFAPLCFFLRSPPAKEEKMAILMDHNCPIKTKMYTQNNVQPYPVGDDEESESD
Sodium-dependent noradrenaline transporter, sequence (P23975 whole entry): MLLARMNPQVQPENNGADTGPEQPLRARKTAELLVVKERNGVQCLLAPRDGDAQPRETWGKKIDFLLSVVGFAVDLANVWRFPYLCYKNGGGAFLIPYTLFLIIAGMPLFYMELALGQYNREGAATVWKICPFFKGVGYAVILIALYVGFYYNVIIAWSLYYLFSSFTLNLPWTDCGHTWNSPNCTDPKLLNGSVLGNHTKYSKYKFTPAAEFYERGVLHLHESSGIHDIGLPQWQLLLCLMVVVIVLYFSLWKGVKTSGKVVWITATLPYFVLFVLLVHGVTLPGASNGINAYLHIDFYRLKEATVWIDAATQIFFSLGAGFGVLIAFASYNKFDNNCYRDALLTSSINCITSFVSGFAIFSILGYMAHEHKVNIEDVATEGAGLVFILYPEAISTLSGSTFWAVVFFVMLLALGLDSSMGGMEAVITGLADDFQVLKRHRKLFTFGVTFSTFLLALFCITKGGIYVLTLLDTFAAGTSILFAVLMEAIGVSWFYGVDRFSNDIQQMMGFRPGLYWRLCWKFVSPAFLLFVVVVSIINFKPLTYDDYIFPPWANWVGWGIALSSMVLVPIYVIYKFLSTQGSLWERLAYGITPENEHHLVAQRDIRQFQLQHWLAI
5-hydroxytryptamine receptor 2A, sequence (P28223 whole entry): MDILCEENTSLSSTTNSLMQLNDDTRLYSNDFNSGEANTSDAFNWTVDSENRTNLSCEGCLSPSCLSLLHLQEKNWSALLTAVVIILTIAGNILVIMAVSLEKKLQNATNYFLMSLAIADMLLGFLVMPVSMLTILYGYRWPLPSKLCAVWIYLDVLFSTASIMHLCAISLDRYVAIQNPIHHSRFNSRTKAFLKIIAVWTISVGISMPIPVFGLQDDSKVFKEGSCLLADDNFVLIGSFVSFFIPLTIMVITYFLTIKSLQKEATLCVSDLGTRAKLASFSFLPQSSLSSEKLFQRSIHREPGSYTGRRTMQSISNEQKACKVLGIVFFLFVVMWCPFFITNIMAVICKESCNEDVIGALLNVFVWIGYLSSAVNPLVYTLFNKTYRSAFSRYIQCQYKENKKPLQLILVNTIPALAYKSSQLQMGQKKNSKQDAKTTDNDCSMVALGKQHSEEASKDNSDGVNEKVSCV

Regarding `CCOC(=O)C1CN(CCn2c(=O)[nH]c3ccccc3c2=O)CCC1c1ccc(F)cc1` (single isomer, unassigned; (+)), the Ki was 2.44 µM in data set [1], more than 10 µM in data set [3], more than 10 µM in data set [5] and more than 10 µM in data set [6]. The Activity result in the data set on HEK293 [2] is “Non-Toxic”. The IC50 in data set [4] is 0.00339 µM.
For the compound `CN[C@@H]1C[C@H]2O[C@@](C)([C@@H]1OC)n1c3ccccc3c3c4c(c5c6ccccc6n2c5c31)C(=O)NC4` [STAUROSPORINE], the Activity stood at 45% with HEK293 [7] and 60% with HEK293 [8].

The record behind these values is ChEMBL document CHEMBL4196220, “Synthesis and Discovery of Arylpiperidinylquinazolines: New Inhibitors of the Vesicular Monoamine Transporter” (J Med Chem, 2018).
